Laboratory results published in ChEMBL document CHEMBL1123309, “Esters and lactones of phenolic amino carboxylic acids: prodrugs for iron chelation” (J Med Chem, 1986).
Several values for one entry are separate records, joined by “and”; a condition that tells them apart may be missing. Identical values can stand only once.

Columns and labels:
Rattus norvegicus [1] = experiment: Percent change in iron levels was determined in feces using iron overload rat model where the route of administration is Peroral; format: functional
Rattus norvegicus [2] = experiment: Percent change in iron levels was determined in urine using iron overload rat model where the route of administration is Peroral; format: functional
Rattus norvegicus [3] = experiment: Percent change in iron levels was determined in urine using iron overload rat model where the route of administration is Intraperitoneal; format: functional
[4] = Compound was evaluated for lethal dose after intraperitoneal administration using iron overload rat model; format: toxicity, organism-based; conditions: in vivo, ip
Rattus norvegicus [5] = experiment: Percent change in iron levels was determined in feces using iron overload rat model where the route of administration is Intraperitoneal; format: functional
Mus musculus [6] = experiment: BDF1 male mice were administered with 200 mg/kg intraperitoneally and percent change in iron levels was determined in Spleen; format: functional; conditions: route intraperitoneal
Procedure, shortened: (§1)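 Male BDF1 mice made iron-overloaded by transfusion of washed, heat-treated (50 °C, 30 min) canine red cells. Dosing began 2 days after the last transfusion, once daily for 7 days, in distilled water or 2% Polysorbate 80 suspension. Daily group urine was collected. Pooled feces were digested in 1 N HCl (90 °C, 30 min). Liver and spleen were homogenized in saline. Iron was measured by atomic absorption and expressed as % change vs transfused controls.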

Mus musculus [7] = experiment: BDF1 male mice were administered reduced to 100 mg/kg on day 4 intraperitoneally and percent change in iron levels was determined in Spleen; format: functional; conditions: route oral, in the assay text read “orally” for “intraperitoneally”; procedure, shortened: as §1
Mus musculus [8] = experiment: BDF1 male mice were administered with 200 mg/kg intraperitoneally and number of survivors was determined out of 10 tested; format: functional; conditions: route intraperitoneal, 200 mg/kg
Procedure, shortened: (§2)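 Male BDF1 mice were iron-loaded by transfusion of canine red cells. The cells were heparinised, washed twice in isotonic saline and heated at 50 °C for 30 min. Dosing started two days after the last transfusion, once daily for 7 consecutive days. Compounds were given in distilled water or as a fine aqueous suspension with Polysorbate 80 (2% final). Toxic signs were recorded daily and survivors counted per group.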

Mus musculus [9] = experiment: BDF1 male mice were administered reduced to 100 mg/kg on day 4 intraperitoneally and percent change in iron levels was determined in Urine; format: functional; conditions: route oral, in the assay text read “orally” for “intraperitoneally”; procedure, shortened: as §1
Mus musculus [10] = experiment: BDF1 male mice were administered reduced to 100 mg/kg on day 4 intraperitoneally and percent change in iron levels was determined in Liver; format: functional; conditions: route oral, in the assay text read “orally” for “intraperitoneally”; procedure, shortened: as §1
Mus musculus [11] = experiment: BDF1 male mice were administered with 200 mg/kg intraperitoneally and percent change in iron levels was determined in Feces; format: functional; conditions: route intraperitoneal; procedure, shortened: as §1
Mus musculus [12] = experiment: BDF1 male mice were administered reduced to 100 mg/kg on day 4 intraperitoneally and percent change in iron levels was determined in Feces; format: functional; conditions: route oral, in the assay text read “orally” for “intraperitoneally”; procedure, shortened: as §1
Mus musculus [13] = experiment: BDF1 male mice were administered with 200 mg/kg intraperitoneally and percent change in iron levels was determined in Urine; format: functional; conditions: route intraperitoneal; procedure, shortened: as §1
Mus musculus [14] = experiment: BDF1 male mice were administered with the compound and number of survivors was determined out of 10 tested at a dose 200 mg/kg peroral; format: functional; conditions: route oral; procedure, shortened: as §2
Mus musculus [15] = experiment: BDF1 male mice were administered with 200 mg/kg orally and percent change in iron levels was determined in Feces; format: functional; conditions: route oral; procedure, shortened: as §1
Mus musculus [16] = experiment: BDF1 male mice were administered with the compound and number of survivors was determined out of 10 tested at a dose 400 mg/kg peroral; format: functional; conditions: route oral; procedure, shortened: as §2
Mus musculus [17] = experiment: BDF1 male mice were administered with the compound and number of survivors was determined out of 10 tested at a dose 375 mg/kg intraperitoneal
Mus musculus [18] = experiment: BDF1 male mice were administered with 200 mg/kg orally and percent change in iron levels was determined in spleen; format: functional; conditions: route oral; procedure, shortened: as §1
Mus musculus [19] = experiment: BDF1 male mice were administered with 200 mg/kg orally and percent change in iron levels was determined in Liver; format: functional; conditions: route oral; procedure, shortened: as §1
Mus musculus [20] = experiment: BDF1 male mice were administered with 50 mg/kg orally and percent change in iron levels was determined in spleen; format: functional; conditions: dose 375 mg/kg; route intraperitoneal; in the assay text read “375 mg/kg intraperitoneally” for “50 mg/kg orally”
Mus musculus [21] = experiment: BDF1 male mice were administered with 200 mg/kg orally and percent change in iron levels was determined in Urine; format: functional; conditions: route oral; procedure, shortened: as §1
Mus musculus [22] = experiment: BDF1 male mice were administered with 100 mg/kg orally and percent change in iron levels was determined in spleen; format: functional; conditions: dose 400 mg/kg; route oral; in the assay text read “400 mg/kg” for “100 mg/kg”; procedure, shortened: as §1
Mus musculus [23] = experiment: BDF1 male mice were administered with 25 mg/kg orally and percent change in iron levels was determined in spleen; format: functional; conditions: dose 200 mg/kg; route intraperitoneal; in the assay text read “200 mg/kg intraperitoneally” for “25 mg/kg orally”

COC(=O)C(NCCNC(C(=O)OC)c1ccccc1O)c1ccccc1O (stereo not drawn)
Iron change (Rattus norvegicus [1]): 89%
Iron change (Rattus norvegicus [2]): 115%
Iron change (Rattus norvegicus [3]): 188%
LD50 [4]: ≥ 800 mg/kg
Iron change (Rattus norvegicus [5]): 104%

O=C(O)CN(CCN(CC(=O)O)Cc1ccccc1O)Cc1ccccc1O
Iron change (Mus musculus [6]): -5%
Iron change (Mus musculus [7]): -9%
Iron change (Rattus norvegicus [1]): 53%
No. of survivors (Mus musculus [8]): 10 and 9
Iron change (Mus musculus [9]): 14%
Iron change (Rattus norvegicus [2]): 40%
Iron change (Mus musculus [10]): -3%
Iron change (Rattus norvegicus [3]): 196%
LD50 [4]: ≥ 800 mg/kg
Iron change (Mus musculus [11]): 38%
Iron change (Mus musculus [12]): -7%
Iron change (Rattus norvegicus [5]): 195%
Iron change (Mus musculus [13]): 50%

COC(=O)CN(CCN(CC(=O)OC)Cc1ccccc1OC(C)=O)Cc1ccccc1OC(C)=O [DIMETHYL ESTER]
No. of survivors (Mus musculus [14]): 10
Iron change (Mus musculus [15]): -41%
No. of survivors (Mus musculus [16]): 6
No. of survivors (Mus musculus [17]): 10
Iron change (Mus musculus [18]): -13%
Iron change (Mus musculus [19]): -40%
Iron change (Mus musculus [20]): -5%
Iron change (Mus musculus [21]): 138%
Iron change (Mus musculus [22]): -46%
Iron change (Mus musculus [23]): -22%
